According to ChEMBL document CHEMBL3763032, “Novel Small Molecule Inhibitors of Choline Kinase Identified by Fragment-Based Drug Discovery” (J Med Chem, 2016):
pIC50, pKd: −log10 of the molar value. Activity calls are given as the source filed them. The rule behind the calls is not given here.

Legend:
Choline kinase alpha [1] = target: T1, Choline kinase alpha (Homo sapiens, UniProt P35790)
Target sequence in this assay (P35790 whole entry): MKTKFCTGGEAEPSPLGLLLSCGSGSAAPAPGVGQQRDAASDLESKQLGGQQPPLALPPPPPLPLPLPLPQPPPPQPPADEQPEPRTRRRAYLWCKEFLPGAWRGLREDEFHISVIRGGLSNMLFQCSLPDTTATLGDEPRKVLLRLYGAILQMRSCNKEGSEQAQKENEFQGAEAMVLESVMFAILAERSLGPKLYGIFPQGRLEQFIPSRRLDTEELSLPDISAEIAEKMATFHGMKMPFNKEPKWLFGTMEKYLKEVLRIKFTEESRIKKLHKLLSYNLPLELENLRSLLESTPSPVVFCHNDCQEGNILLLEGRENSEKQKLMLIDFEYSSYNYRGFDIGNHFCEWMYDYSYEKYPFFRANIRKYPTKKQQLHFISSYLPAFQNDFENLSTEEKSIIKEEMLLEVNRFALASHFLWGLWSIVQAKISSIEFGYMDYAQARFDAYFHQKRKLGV

Choline kinase alpha [2] = target: T1, Choline kinase alpha; remark: listed apart in the source
Target sequence in this assay (P35790 whole entry, looked up): as the sequence (P35790 whole entry) above

Choline kinase alpha [3] = target: T1, Choline kinase alpha; remark: listed apart in the source
Target sequence in this assay (P35790 whole entry): as above

[4] = Cytotoxicity against human MCF10A cells after 72 hrs by MTT assay; format: cell-based; details: MCF-10A
MDA-MB-468 [5] = experiment: Cytotoxicity against human MDA-MB-468 cells after 72 hrs by MTT assay; format: functional, cell-based; details: MDA-MB-468, 72 h
Carbonic anhydrase 2 = Carbonic anhydrase 2 (Homo sapiens, UniProt P00918); experiment: Binding affinity to carbonic anhydrase2 (unknown origin) by surface plasmon resonance assay
In short: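 Carbonic anhydrase II, used as the reference surface, amine-coupled at a density similar to the ChoKα1 surface. 25 °C, 2-fold dilution series (fragments top at 300 μM). Single-step kinetics (Biacore) or FastStep (SensiQ). Kd from 1:1 binding model fits.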

MDA-MB-415 [6] = experiment: Induction of apoptosis in human MDA-MB-415 cells expressing ChoKalpha after 24 hrs by caspase-3/7 assay; format: functional, cell-based
In short: (§1)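 Cells exposed to compounds for 24 h, then caspase activity measured with the Apo-ONE homogeneous caspase-3/7 assay. Apoptosis expressed as a percentage of vehicle-treated cells, from one representative experiment.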

MDA-MB-415 [7] = experiment: Cytotoxicity against human MDA-MB-415 cells expressing ChoKalpha after 72 hrs by CyQuant cell proliferation assay; format: functional; details: for GI50: Homo sapiens, MDA-MB-415, 72 h
In short: (§2)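 Cells from ATCC, used within 6 months, grown in the supplier-recommended medium. Treated with compound or vehicle for 72 h, then read by CyQuant proliferation kit. GI50 determined after correcting for cell count at time zero, with growth plotted as percent of vehicle-treated cells. Mean ±SD from ≥2 separate experiments.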

MDA-MB-468 [8] = experiment: Cytotoxicity against human MDA-MB-468 cells expressing ChoKalpha after 72 hrs by CyQuant cell proliferation assay; format: functional; details: for GI50: Homo sapiens, MDA-MB-468, 72 h
In short: as §2

[9] = Cytotoxicity against human MCF12A cells after 72 hrs by CyQuant cell proliferation assay; format: cell-based, MCF-12A; details: for GI50 at 72 h: MCF12A cells; for %max: mcf-12a, 72 h
In short: as §2

Choline kinase alpha [10] = target: T1, Choline kinase alpha; experiment: Inhibition of ChoKalpha in human MDA-MB-415 cells assessed as reduction in phosphocholine level after 24 hrs by NMR analysis; format: cell-based
Target sequence in this assay (P35790 whole entry): as above

[11] = Effect on phosphocholine level in human MCF12A cells after 24 hrs by NMR analysis; format: ADME, cell-based; details: mcf-12a
In short: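 Cells grown with increasing compound concentrations or vehicle (DMSO) for 24 h, then counted and checked for viability by Trypan blue exclusion. 5 ×10^6 viable cells washed twice in ice-cold d-PBS and extracted by vortexing 30 s in 6 mL ice-cold 100% methanol. Intracellular choline and phosphocholine quantified by NMR.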

[12] = Cytotoxicity against human MCF10A cells after 72 hrs by CyQuant cell proliferation assay; format: cell-based, MCF-10A; details: for GI50 at 72 h: MCF10A cells; for %max: mcf-10a, 72 h
In short: as §2

[13] = Induction of apoptosis in human MCF12A cells upto 40 uM after 24 hrs by caspase-3/7 assay; format: cell-based; details: mcf-12a
In short: as §1

Choline kinase alpha [14] = target: T1, Choline kinase alpha; experiment: Inhibition of recombinant human ChoKalpha using choline as substrate by ultraviolet spectroscopic assay
In short: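 Coupled ATP-regeneration assay with recombinant human ChoKα1 (N-terminal His tag, pET28a, >95% pure) at 10–50 nM monomer. A340 read over 10–30 min. Initial rates taken across 2-fold inhibitor dilutions and fitted to a dose–response model for IC50.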
Target sequence in this assay (P35790 whole entry): as above

Choline kinase alpha [15] = target: T1, Choline kinase alpha; experiment: Inhibition of ChoKalpha in human MDA-MB-468 cells assessed as reduction in phosphocholine level after 24 hrs by NMR analysis; format: cell-based
Target sequence in this assay (P35790 whole entry): as above

Choline kinase alpha [16] = target: T1, Choline kinase alpha; experiment: Reversible binding affinity to human N-terminal truncated ChoKalpha1 (75 to 457 residues) ChoKalpha1 by STD NMR analysis
In short: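 Saturation-transfer difference NMR primary screen. On-resonance irradiation was at 0.8 ppm and off-resonance at 30 ppm, with excitation-sculpting water suppression; 320 scans were averaged.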
Target sequence in this assay (P35790 whole entry, looked up): as the sequence (P35790 whole entry) above

| pIC50 (Choline kinase alpha [1]) | Ka (Choline kinase alpha [2]) | pKd (Choline kinase alpha [3]) | SMILES | other results |
| --- | --- | --- | --- | --- |
| 6.57 | 235000 M⁻¹ s⁻¹ | 7.06 | CN1CCCN(Cc2ccc(-c3ccc(CN4CCCN(C)CC4)c(Cl)c3)cc2)CC1 | – |
| < 3.52 | – | 3.47 | O=C(N1CCCCCC1)N1CCNCC1 | pKd (Carbonic anhydrase 2): 2.85 |
| 7.07 | 112000 M⁻¹ s⁻¹ | 7.00 | CN1CCCN(Cc2ccc(-c3ccc(CN4CCCN(C)CC4)cc3C#N)c(F)c2)CC1 | Activity (MDA-MB-415 [6]): Active; %max (MDA-MB-415 [7]): 189%; GI50 (MDA-MB-415 [7]): 2 µM; %max (MDA-MB-468 [8]): 139%; GI50 (MDA-MB-468 [8]): 7 µM; GI50 at 72 h [9]: > 40 µM; %max [9]: 51%; pIC50 (Choline kinase alpha [10]): 6.12; Activity [11]: Non-toxic; GI50 at 72 h [12]: 18 µM; %max [12]: 99%; Activity [13]: Non-toxic |
| 5.41 | – | 5.40 | CN1CCCN(Cc2ccc3ncccc3c2)CC1 | – |
| 5.31 | – | 5.62 | COC(=O)c1ccc(-c2ccc(CN3CCCN(C)CC3)cc2)cc1 | – |
| 6.63 | 718000 M⁻¹ s⁻¹ | 7.68 | CN1CCCN(Cc2ccc(-c3ccc(CN4CCCN(C)CC4)c(F)c3F)cc2)CC1 | – |
| 6.34 | 94000 M⁻¹ s⁻¹ | 6.42 | CN1CCCN(Cc2ccc(-c3ccc(CN4CCCN(C)CC4)cc3)cc2)CC1 | Activity (MDA-MB-415 [6]): Active; %max (MDA-MB-415 [7]): 158%; GI50 (MDA-MB-415 [7]): 4 µM; %max (MDA-MB-468 [8]): 163%; GI50 (MDA-MB-468 [8]): 9 µM; GI50 at 72 h [9]: 31 µM; %max [9]: 64%; GI50 at 72 h [12]: 27 µM; %max [12]: 77%; pIC50 (Choline kinase alpha [15]): 5.70; Activity [13]: Non-toxic |
| 7.18 | 676000 M⁻¹ s⁻¹ | 8.00 | CN1CCCN(Cc2ccc(-c3ccc(CN4CCCN(C)CC4)cc3C#N)cc2)CC1 | – |
| 5.89 | – | 6.11 | CN1CCCN(Cc2ccc(-c3ccc(N4CCN(C)CC4)cc3)cc2)CC1 | – |
| 6.59 | 125000 M⁻¹ s⁻¹ | 6.59 | CN1CCCN(Cc2ccc(-c3cc(F)c(CN4CCCN(C)CC4)c(F)c3)cc2)CC1 | – |
| 6.60 | – | 6.71 | CN1CCCN(Cc2ccc(-c3ccc(C(=O)N4CCCN(C)CC4)cc3)cc2)CC1 | – |
| 6.78 | 93000 M⁻¹ s⁻¹ | 6.68 | CN1CCCN(Cc2ccc(-c3ccc(CN4CCCN(C)CC4)cc3F)cc2)CC1 | – |
| < 2.70 | – | 3.71 | CN1CCCN(c2ccc(CO)cc2)CC1 | – |

Continued, compound first:

| SMILES | pIC50 (Choline kinase alpha [1]) | Ka (Choline kinase alpha [2]) | pKd (Choline kinase alpha [3]) | other results |
| --- | --- | --- | --- | --- |
| CN(c1ccc(Cl)cc1)c1cc[n+](Cc2ccc(-c3ccc(C[n+]4ccc(N(C)c5ccc(Cl)cc5)c5ccccc54)cc3)cc2)c2ccccc12 [RSM-932A] | – | – | – | pIC50 [4]: 5.15; pIC50 (MDA-MB-468 [5]): 5.62 |
| CN1CCCN(Cc2ccc3ccccc3c2)CC1 | 5.59 | – | 5.37 | – |
| CN1CCCN(Cc2ccc(-c3ccccc3)cc2)CC1 | 5.83 | – | 5.43 | – |
| O[C@](CCc1ccccc1OC1CCOCC1)(c1ccccc1)C1CN2CCC1CC2 (some centres not stated) | – | – | – | pIC50 (Choline kinase alpha [14]): 7.70 |
| CN1CCCN(Cc2ccc(CN)cc2)CC1 | 4.06 | – | 3.88 | pKd (Carbonic anhydrase 2): 3.31 |
| COc1ccc(-c2ccc(CN3CCCN(C)CC3)cc2)cc1 | 5.84 | – | 5.42 | – |
| Cc1cc(O)cc(C)c1C#N | – | – | – | Activity (Choline kinase alpha [16]): Active |
| Nc1cc(C(F)(F)F)ncn1 | < 3.52 | – | 3.20 | pKd (Carbonic anhydrase 2): 3.17 |
| CN1CCCN(Cc2ccc(-c3ccc(C(F)(F)F)cc3)cc2)CC1 | 5.59 | – | 5.40 | – |
| CN1CCNCC(Cc2ccc3ncccc3c2)C1 (configuration not stated) | 4.76 | – | 5.15 | – |
